# Test results as given in article PMC9177108 (The Oncologist, 2022).
# Where two headings read alike, the source gives them in different places.
# Columns and labels:
# FGFR = details: AL3810 compared with sorafenib; cited from earlier work
# Plasma pharmacokinetics = assay type: in vivo, human; details: for AUC(0-t) / AUC / Vd/F / half-life / k el / Cmax / concentration at 15 day / MRT: human, plasma, 10 mg; for AUC: AUCss; for Vd/F: V z/F; for Cmax: C max; for concentration at 15 day: Css; for Css, max, Mean ± SD: C1D15, 10 mg p.o.
# Method in brief: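 Test compound was given at 10 mg orally, either continuously daily or 3 weeks on/1 week off. Plasma PK was sampled on cycle 1 day 1 after a single dose for Tmax, Cmax, AUC0-24h, AUC0-t, AUC0-∞, λz, t1/2, CL/F, Vz/F, %AUCex and MRT. After multiple doses, steady-state parameters were Css max/min/avg, Tss,max, AUCss, CLss/F, Vss/F, %Fluctuation and accumulation ratios. […]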
# [1] = test system: patients with advanced solid tumors; details: cited from earlier work
# [2] = test system: patients with recurrent and metastatic nasopharyngeal carcinoma (RM-NPC); assay: Antitumor efficacy; assay type: in vivo, human; details: for time to response: radiologic assessment every 8 weeks
# Method in brief: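 Patients with pretreated RM-NPC were randomised to two arms, each evaluated separately (10 per arm). Both arms took test compound 10 mg orally daily: intermittent arm 3 weeks on/1 week off, continuous arm daily on a 4-week cycle. The investigator assessed response by RECIST 1.1. ORR was CR or PR as best overall response. DCR was confirmed CR, confirmed PR or SD lasting ≥4 weeks from randomisation.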
# [3] = oral, GeoMean(%CVb), single dose, C1D1, continuous arm (n = 5)
# [4] = oral, GeoMean(%CVb), single dose, C1D1, intermittent arm (n = 4)
# [5] = multiple dose, C1D15, continuous arm (n=5)
# [6] = multiple dose, C1D15, intermittent arm (n=4)
# [7] = single dose, C1D1, continuous arm (n = 5)
# [8] = single dose, C1D1, intermittent arm (n = 4)
# [9] = continuous arm (10 mg p.o. daily, 4-week cycle), n = 10
# [10] = intermittent arm (10 mg p.o., 3 weeks on/1 week off), n = 10
# [11] = intermittent arm, n = 10, listed as lucitanib
smiles,measurement,setting,value
CNC(=O)c1cccc2cc(Oc3ccnc4cc(OCC5(N)CC5)c(OC)cc34)ccc12 [Lucitanib],potency against FGFR,FGFR,more potent
same,time at which steady state is reached (trough levels),Plasma pharmacokinetics; 10 mg p.o. once daily,≤ 15 days
same,AUC(0-t),"Plasma pharmacokinetics; AUC0-t, GeoMean(%CVb), single dose, C1D1, continuous arm (n = 5)",2370 ng·h/mL
same,AUC(0-t),"Plasma pharmacokinetics; AUC0-t, GeoMean(%CVb), single dose, C1D1, intermittent arm (n = 4)",2720 ng·h/mL
same,AUC,"Plasma pharmacokinetics; GeoMean(%CVb), multiple dose, C1D15, continuous arm (n=5)",6170 ng·h/mL
same,AUC,"Plasma pharmacokinetics; GeoMean(%CVb), multiple dose, C1D15, intermittent arm (n=4)",9160 ng·h/mL
same,AUC,"Plasma pharmacokinetics; Mean ± SD, multiple dose, C1D15, continuous arm (n=5)",6670 ± 2630 ng·h/mL
same,AUC,"Plasma pharmacokinetics; Mean ± SD, multiple dose, C1D15, intermittent arm (n=4)",9680 ± 3710 ng·h/mL
same,Vd/F,"Plasma pharmacokinetics; GeoMean(%CVb), single dose, C1D1, continuous arm (n = 5)",68 L
same,Vd/F,"Plasma pharmacokinetics; GeoMean(%CVb), single dose, C1D1, intermittent arm (n = 4)",58.1 L
same,Vd/F,"Plasma pharmacokinetics; Mean ± SD, single dose, C1D1, continuous arm (n = 5)",75.2 ± 40.2 L
same,Vd/F,"Plasma pharmacokinetics; Mean ± SD, single dose, C1D1, intermittent arm (n = 4)",60.8 ± 19.8 L
same,half-life,"Plasma pharmacokinetics; t 1/2, GeoMean(%CVb), single dose, C1D1, continuous arm (n = 5)",21.9 h
same,half-life,"Plasma pharmacokinetics; t 1/2, GeoMean(%CVb), single dose, C1D1, intermittent arm (n = 4)",22.1 h
same,half-life,"Plasma pharmacokinetics; t 1/2, Mean ± SD, single dose, C1D1, continuous arm (n = 5)",23.8 ± 11.8 h
same,half-life,"Plasma pharmacokinetics; t 1/2, Mean ± SD, single dose, C1D1, intermittent arm (n = 4)",24.8 ± 15.5 h
same,k el,"Plasma pharmacokinetics; λ z, GeoMean(%CVb), single dose, C1D1, continuous arm (n = 5)",8.33e-06 s⁻¹
same,k el,"Plasma pharmacokinetics; λ z, GeoMean(%CVb), single dose, C1D1, intermittent arm (n = 4)",8.33e-06 s⁻¹
same,k el,"Plasma pharmacokinetics; λ z, Mean ± SD, single dose, C1D1, continuous arm (n = 5)",8.33e-06 s⁻¹
same,k el,"Plasma pharmacokinetics; λ z, Mean ± SD, single dose, C1D1, intermittent arm (n = 4)",8.33e-06 s⁻¹
same,k el,"Plasma pharmacokinetics; λz, Mean ± SD, multiple dose, C1D15, continuous arm (n=5)",5.56e-06 s⁻¹
same,k el,"Plasma pharmacokinetics; λz, Mean ± SD, multiple dose, C1D15, intermittent arm (n=4)",5.56e-06 s⁻¹
same,AUC(0-t),"Plasma pharmacokinetics; oral, AUC0-24h, GeoMean(%CVb), single dose, C1D1, continuous arm (n = 5)",2410 ng·h/mL
same,AUC(0-t),"Plasma pharmacokinetics; oral, AUC0-24h, GeoMean(%CVb), single dose, C1D1, intermittent arm (n = 4)",2770 ng·h/mL
same,AUC(0-t),"Plasma pharmacokinetics; oral, AUC0-24h, Mean ± SD, single dose, C1D1, continuous arm (n = 5)",2560 ± 858 ng·h/mL
same,AUC(0-t),"Plasma pharmacokinetics; oral, AUC0-24h, Mean ± SD, single dose, C1D1, intermittent arm (n = 4)",3110 ± 1890 ng·h/mL
same,AUC(0-t),"Plasma pharmacokinetics; oral, AUC0-t, Mean ± SD, single dose, C1D1, continuous arm (n = 5)",2510 ± 834 ng·h/mL
same,AUC(0-t),"Plasma pharmacokinetics; oral, AUC0-t, Mean ± SD, single dose, C1D1, intermittent arm (n = 4)",3030 ± 1750 ng·h/mL
same,Cmax,Plasma pharmacokinetics; [3],261 ng/mL
same,Cmax,Plasma pharmacokinetics; [4],228 ng/mL
same,concentration at 15 day,"Plasma pharmacokinetics; oral, avg, GeoMean(%CVb), multiple dose, C1D15, continuous arm (n=5)",257 ng/mL
same,concentration at 15 day,"Plasma pharmacokinetics; oral, avg, GeoMean(%CVb), multiple dose, C1D15, intermittent arm (n=4)",382 ng/mL
same,concentration at 15 day,"Plasma pharmacokinetics; oral, avg, Mean ± SD, multiple dose, C1D15, continuous arm (n=5)",278 ± 110 ng/mL
same,concentration at 15 day,"Plasma pharmacokinetics; oral, avg, Mean ± SD, multiple dose, C1D15, intermittent arm (n=4)",403 ± 155 ng/mL
same,concentration at 15 day,"Plasma pharmacokinetics; oral, min, GeoMean(%CVb), multiple dose, C1D15, continuous arm (n=5)",176 ng/mL
same,concentration at 15 day,"Plasma pharmacokinetics; oral, min, GeoMean(%CVb), multiple dose, C1D15, intermittent arm (n=4)",284 ng/mL
same,concentration at 15 day,"Plasma pharmacokinetics; oral, min, Mean ± SD, multiple dose, C1D15, continuous arm (n=5)",203 ± 93.5 ng/mL
same,concentration at 15 day,"Plasma pharmacokinetics; oral, min, Mean ± SD, multiple dose, C1D15, intermittent arm (n=4)",303 ± 118 ng/mL
same,MRT,Plasma pharmacokinetics; [3],32.2 h
same,MRT,Plasma pharmacokinetics; [4],32.6 h
same,MRT,"Plasma pharmacokinetics; oral, Mean ± SD, single dose, C1D1, continuous arm (n = 5)",34.2 ± 14.3 h
same,MRT,"Plasma pharmacokinetics; oral, Mean ± SD, single dose, C1D1, intermittent arm (n = 4)",36.3 ± 21.6 h
same,k el,"Plasma pharmacokinetics; oral, λz, GeoMean(%CVb), multiple dose, C1D15, continuous arm (n=5)",2.78e-06 s⁻¹
same,k el,"Plasma pharmacokinetics; oral, λz, GeoMean(%CVb), multiple dose, C1D15, intermittent arm (n=4)",5.56e-06 s⁻¹
same,"Css, max, Mean ± SD","Plasma pharmacokinetics; multiple dose, continuous arm (n=5)",482.80 ± 271.81 ng/mL
same,"Css, max, Mean ± SD","Plasma pharmacokinetics; multiple dose, intermittent arm (n=4)",608.50 ± 169.48 ng/mL
same,"%Fluctuation, GeoMean(%CVb)",Plasma pharmacokinetics; [5],90.75(63.71) %
same,"%Fluctuation, Mean ± SD",Plasma pharmacokinetics; [5],104.26 ± 61.47%
same,"CLss/F, GeoMean(%CVb)",Plasma pharmacokinetics; [5],1.62(49.01) L/hour
same,"CLss/F, Mean ± SD",Plasma pharmacokinetics; [5],1.78 ± 0.93 L/h
same,"Css, max, GeoMean(%CVb)",Plasma pharmacokinetics; [5],435.78(50.87) ng/mL
same,"R ac, AUC (accumulation ratio based on AUC), Mean ± SD",Plasma pharmacokinetics; [5],2.62 ± 0.55
same,"R ac, Cmax (accumulation ratio based on Cmax), Mean ± SD",Plasma pharmacokinetics; [5],1.98 ± 1.20
same,"Tss, max, Median",Plasma pharmacokinetics; [5],2.97 h
same,"%Fluctuation, GeoMean(%CVb)",Plasma pharmacokinetics; [6],79.03(27.10) %
same,"%Fluctuation, Mean ± SD",Plasma pharmacokinetics; [6],81.15 ± 21.54%
same,"CLss/F, GeoMean(%CVb)",Plasma pharmacokinetics; [6],1.09(40.16) L/hour
same,"CLss/F, Mean ± SD",Plasma pharmacokinetics; [6],1.15 ± 0.45 L/h
same,"Css, max, GeoMean(%CVb)",Plasma pharmacokinetics; [6],590.42(29.26) ng/mL
same,"R ac, AUC (accumulation ratio based on AUC), Mean ± SD",Plasma pharmacokinetics; [6],3.38 ± 0.84
same,"R ac, Cmax (accumulation ratio based on Cmax), Mean ± SD",Plasma pharmacokinetics; [6],2.67 ± 0.69
same,"Tss, max, Median",Plasma pharmacokinetics; [6],1.98 h
same,"%AUCex, GeoMean(%CVb)",Plasma pharmacokinetics; [7],47.22(22.24) %
same,"%AUCex, Mean ± SD",Plasma pharmacokinetics; [7],48.16 ± 10.87%
same,"CL/F, GeoMean(%CVb)",Plasma pharmacokinetics; [7],2.15(57.72) L/hour
same,"CL/F, Mean ± SD",Plasma pharmacokinetics; [7],2.44 ± 1.5048 L/h
same,"%AUCex, GeoMean(%CVb)",Plasma pharmacokinetics; [8],46.33(29.69) %
same,"%AUCex, Mean ± SD",Plasma pharmacokinetics; [8],47.96 ± 15.75%
same,"CL/F, GeoMean(%CVb)",Plasma pharmacokinetics; [8],1.83(105.30) L/hour
same,"CL/F, Mean ± SD",Plasma pharmacokinetics; [8],2.24 ± 1.21 L/h
same,"exposure (Cmax, AUC0-24h) at steady state relative to day 1","Plasma pharmacokinetics; steady state vs day 1, 10 mg p.o.",two to three times
same,tolerability of continuous dosing,"[1]; continuous 15 mg daily dose, arterial hypertension",unsustainable beyond three cycles
same,partial response / ORR,[1]; patients with FGF-aberrant (FGFR1- or FGF3/4/19-amplified) breast cancer,50%
same,median PFS,[1]; patients with FGF-aberrant breast cancer,40.4 weeks
same,median PFS,[1]; patients with angiogenesis-sensitive disease,25 weeks
same,duration of response,"[2]; all three responders, both arms",more than 1 year
same,time to response,[2]; all three responders,observed by the first evaluation
same,time to response,"[2]; all three responders, listed as lucitanib",at the first evaluation
same,Best response PR,[2]; [9],n = 2 (20%) n (%)
same,Response assessment CR,[2]; [9],n = 0 (0%) n (%)
same,Best response PR,"[2]; continuous arm (10 mg p.o. daily, 4-week cycle), n = 10, listed as lucitanib",2 (20) n (%)
same,Best response PD,"[2]; continuous arm, n = 10",1 (10) n (%)
same,Best response SD,"[2]; continuous arm, n = 10",7 (70) n (%)
same,DCR,"[2]; continuous arm, n = 10",90%
same,ORR,"[2]; continuous arm, n = 10",20%
same,Response assessment OTHER,"[2]; continuous arm, n = 10",n = 0 (0%) n (%)
same,median PFS,"[2]; continuous arm, n = 10, 90% CI 3.5 to NE",3.73 months
same,Best response PR,[2]; [10],1 (10) n (%)
same,Response assessment CR,[2]; [10],n = 0 (0%) n (%)
same,Best response SD,"[2]; intermittent arm, n = 10",n = 5 (50%) n (%)
same,median PFS,"[2]; intermittent arm, n = 10, 90% CI 1.74 to 7.36",3.68 months
same,Best response PD,[2]; [11],3 (30) n (%)
same,Best response SD,[2]; [11],5 (50) n (%)
same,DCR,[2]; [11],60%
same,ORR,[2]; [11],10%
same,"sustained response, patients still on treatment",[2]; two responders still on treatment at last follow-up,> 3 years
